According to the array DNA melting data of Ke et al. (doi:10.1101/2024.01.08.574731):

What was measured:
[1] = folding enthalpy; higher = less favourable; fluorescence melt of hairpins on a sequencing array, two-state fit; conditions: sodium 0.088 M
Procedure, shortened: (§1)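 To match UV melts, fitted temperatures were raised by 9.35 °C. These fits were bootstrapped two-state models that gave melting temperature and folding enthalpy, combined by inverse variance over four replicates. The input was normalised Cy3 fluorescence of library hairpins with annealed Cy3 and quencher oligos on a sequenced MiSeq flow cell, imaged in 50 mM Na-HEPES pH 8.0, 25 mM NaCl in 2.5 °C steps up to 60 °C.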

[2] = melting temperature; fluorescence melt of hairpins on a sequencing array, two-state fit, raised by 9.35 °C to match UV melts; conditions: sodium 0.088 M
Procedure, shortened: as §1

Sequence	folding enthalpy [1] [kcal/mol]	Tm [2] [°C]
CGCCCGGAAACGGCGGCG ((((((....)))..)))	-24.4	55.7
GATCTTTAAAAAGATC ((((((....))))))	-34.8	40.5
GGAAACGAAAGTTCTCC ((((((....))).)))	-16.8	35.8
GCGACGCGAAAGCGCTGC ((..(((....)))..))	-17.5	57.1
GGGAGCGAAAGCTTTCCC ((((((....)))..)))	-16.3	40.4
GATCTTCGGCAAGATC ((((((....))))))	-28.3	37.8
GATCTGTCGCAGATC ((((((...))))))	-24.5	48.5
GTCATCGAAAGATAGAC ((((((....))).)))	-24.6	39.7
GCGTAGGAAACTACGC ((((((....))))))	-31.2	67.1
GACGTGGGAAACCACATC ((.((((....)))).))	-17.4	34.5
CTTGTGAAAACAAG (((((....)))))	-23.1	45.2
GGCTGCGAAAGCATGGCC ((((((....)))..)))	-31.8	54.6
GCACACGAAAGTGATGC ((((((....))).)))	-33.1	54.5
GGGGCAGGAAACTGCCTC (.(((((....))))).)	-13.1	59.6
GCAATCGAAAGATGATGC ((((((....)))..)))	-18.6	32.5
GAACAGGGAAACCTGCTC ((.((((....)))).))	-18.8	37.1
GGTTCGGGAAACTGAACC (((((.(....).)))))	-47.2	53.2
GCTGTTGGAAACAGCAGC ((((.((....)).))))	-12.4	63
GATCACCAGAGTGATC ((((((....))))))	-40	57.2
TTGAGGAAACTCAA (((((....)))))	-15.6	35.3
GCAGACGAAAGTCGCTGC ((((((....)))..)))	-22.2	57.6
GATCCGACACCGGATC ((((((....))))))	-37.4	55.4
GCACCAGAAATGGTGC ((((((....))))))	-35.6	67.8

Sequence	folding enthalpy [1] [kcal/mol]	Tm [2] [°C]
GGTAGGGGAAACCCTGCC ((.((((....)))).))	-39.5	53.6
GCTTCGCGAAAGCTATGC ((.(.((....)).).))	-13.4	43.5
GCATAGCGAAAGCCCTGC (((..((....))..)))	-7.04	29.5
GATCGATTCTTCGATC ((((((....))))))	-36.8	56.9
GCGGTGCGAAAGCATTGC ((..(((....)))..))	-22.4	59.2
GATCCGAGTTCGGATC ((((((....))))))	-47.4	58.5
GATCATACCCATGATC ((((((....))))))	-38.6	46.5
GATCGCGAGCGCGATC ((((((....))))))	-35.4	67.2
GCCCAGCGAAAGCCTGGC (((..((....))..)))	-13	56.1
GCGATTGCTCGC ((((....))))	-14.3	52.5
GTGGCGCGAAAGCGCAC (((.(((....))))))	-8.04	57.6
GATCAAACGTTTGATC ((((((....))))))	-41.4	51
GATTCCGAAAGGAATC ((((((....))))))	-35.7	64.9
GTGTTCGGAAACGGACAC ((((.((....)).))))	-44.6	55
GATCGGCGCCCCGATC ((((((....))))))	-39.7	56.8
GCGCTGCGAAAGCAACGC (((.(((....))).)))	-49	61.5
GATTAAGGAAACTTAATC (((((((....)))))))	-31.3	45.5
GTGGACGGAAACGTCTGC (..((((....))))..)	-15.8	49.2
GGCTATCGAAAGATGCC (((.(((....))))))	-25.3	52.8
GCAGACCGAAAGGTATGC (((.(((....))).)))	-39.5	64.1
GATCTATAGTTAGATC ((((((....))))))	-27.1	39.4
GTATACGAAAGTAGATAC ((((((....)))..)))	-10.1	24.9
GATCGTGGAGACGATC ((((((....))))))	-42.4	57.8

Sequence	folding enthalpy [1] [kcal/mol]	Tm [2] [°C]
GTGTCCGCGAAAGCGCAC (((..(((....))))))	-14.1	40.5
GCATCCGAAAGGATTTGC ((((((....)))..)))	-18.5	43.9
GACGAAGGAAACCTCGTC (((((.(....).)))))	-33	46
GCGTATACACGC ((((....))))	-22.8	53.6
GGAAATGGAAACGTTTCC (((((.(....).)))))	-19.2	44.1
GGTGAAGGAAACTTTACC (((.(((....))).)))	-31.6	39
GGCCGACGAAAGTCGCC (((.(((....))))))	-14.4	60.2
GGCCTCGGAAACAAGGCC (((((.(....).)))))	-34.5	51.9
GACAGCGGAAACGCTGCC (.(((((....))))).)	-11.5	52.6
GCTTGCGAAAGCAGTAGC ((((((....)))..)))	-17.8	45.7
GCAATTGGAAACAATTGC (((((((....)))))))	-43.9	58.9
GGACAACCGAAAGGTTCC (((..(((....))))))	-10.9	29.4
GCATAGCGAAAGCGACGC ((.(.((....)).).))	-34.1	63.7
TCGATGAAAATCGA (((((....)))))	-19.5	47.4
GCTCACGAAAGTGCTAGC ((((((....)))..)))	-15.6	35.8
GCTTGTACGAAAGTAAGC (((..(((....))))))	-24.9	37.7
GCCCTGCGAAAGCTGTGC ((.(.((....)).).))	-15.7	38.9
CGGTAACGGAAACGTCCG (((..(((....))))))	-24.6	37.9
GGAGTTGAAAAACTCC ((((((....))))))	-36.2	55.7
GGAATATCGAAAGATTCC (((..(((....))))))	-20	33.3
GAGATTGCGAAAGCACTC (((..(((....))))))	-11.3	29.5
GTTGTGGGAAACTACAAC (((((.(....).)))))	-36.1	46.3
GTGCCTACGAAAGTACAC (((..(((....))))))	-4.56	37.8
